The list is not random: actives were taken first. Their share in the collection is about 1.9%.
MC4R antag cAMP – human MC4R antagonism in cAMP assay. 0.48% of 360,000 active. P32245. MC4R-expressing cells, MTII-stimulated cAMP, LANCE TR-FRET. inhibition, % at 6.5 µM;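 active = inhibition above its plate's cutoff, the mean of tested wells on that plate plus 3 SD, cut at about 29% in these data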
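Assay system: U2OS-MC4R stable cell line; Also added: Melanotan II; Technique: Eu-cAMP/anti-cAMP TR-FRET, emission 671 nm; Times: 30-min compound, 1-h challenge, 1-h detection, room temperature.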
NTR1 agonist – NTR1 (human) agonism; NTR1-U2OS beta-arrestin-GFP spot imaging, agonist mode; activation, % at 20 µM; 0.17% of 330,000 active; AID 493036;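 active = activation at or above 40% of the spot to cytoplasm intensity ratio, with at least 20 cells analyzed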
TLR9-MyD88 inh – TLR9-MyD88 interaction inhibition; AID 504734; 0.21% of 340,000 active; inhibition, % at 4.98 µM; Q9NR96+Q99836; CHO BLA complementation TLR9-MyD88, CCF4 FRET ratio;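 active = inhibition above the mean over all tested compounds plus 3 SD, cut at about 21% in these data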
NOD2-RIPK2 inh – inhibitors of human NOD2-RIPK2 interaction | O43353 | CHO BLA complementation NOD2-RIPK2, CCF4 ratio | inhibition, % at 4.98 µM | 0.38% of 360,000 active | AID 624267; in the data active = inhibition above about 21%
MC4R ag barr – agonists of human melanocortin 4 receptor (MC4R) beta-arrestin. P32245. U2OS MC4R beta-arrestin complementation, luminescence; percent of melanotan II response, DMSO zero. activation, % at 8.9 µM. 0.98% of 360,000 active;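 active = activation above a per-plate cutoff, the mean activation of sample wells on that plate plus 3 SD, cut at about 8% in these data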
TLR4-MyD88 BLA – blocks binding of human TLR4 to MyD88; O00206+Q99836; HeLa CL3-4 TLR4/MyD88 BLA complementation, FRET ratio; inhibition, % at 8.4 µM; 0.18% of 200,000 active; in the data active = inhibition above about 25%
TLR9-MyD88 conf – TLR9-MyD88 interaction inhibition, confirmation | shares compounds with TLR9-MyD88 inh | CHO TLR9/MyD88 BLA complementation, CCF4 FRET ratio | inhibition, % at 4.98 µM | 51% of 680 active | AID 540250;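 active = mean inhibition across three repeats above about 21% taken from the earlier screen, limit read from the data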;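 note: blue over green emission ratio reports constitutive TLR9 MyD88 association via BLA complementation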
BLA counter-1 – non-selective beta-lactamase inhibitors in TLR9-MyD88 counter-screen | inhibition, % at 4.98 µM | AID 540251 | CHO-BLA cells, CCF4 FRET ratio, BLA reporter | shares compounds with TLR9-MyD88 inh | 7% of 680 active;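 active = mean inhibition above a 50% cutoff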;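 note: counterscreen of TLR9-MyD88 hits on CMV-driven BLA in CHO-K1 cells; higher means less blue over green ratio so more BLA blockade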
TLR9 CHO tox – CHO cell toxicity counter-screen for TLR9-MyD88 inhibitors; inhibition, % at 4.98 µM; TLR9-MyD88 CHO cells cytotoxicity, luminescence; AID 588336; shares compounds with TLR9-MyD88 inh; 39% of 680 active; in the data active = inhibition above about 11%
NOD2 RIPK2 conf – confirmation of human NOD2-RIPK2 interaction inhibitors; shares compounds with NOD2-RIPK2 inh; CHO cells, NOD2-RIPK2 BLA complementation, CCF4 FRET; 70% of 1,200 active; inhibition, % at 4.98 µM;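 active = mean inhibition across replicates above a set limit taken from the earlier primary screen, cut at about 21% in these data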
BLA counter-2 – counter-screen for NOD2-RIPK2 interaction inhibitors: BLA reporter; shares compounds with NOD2-RIPK2 inh; 57% of 1,200 active; CHO BLA reporter, CCF4 FRET ratio, counterscreen; inhibition, % at 4.98 µM;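 active = mean inhibition above the low-control mean inhibition plus three low-control SD, cut at about 11% in these data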
A number is an active result; n = inactive; x = no result shown.

SMILES	MC4R antag cAMP	NTR1 agonist	TLR9-MyD88 inh	NOD2-RIPK2 inh	MC4R ag barr	TLR4-MyD88 BLA	TLR9-MyD88 conf	BLA counter-1	TLR9 CHO tox	NOD2 RIPK2 conf	BLA counter-2
Cc1nc(N2CCN(C)CC2)c2sc(=S)n(-c3ccccc3)c2n1	n	n	n	n	n	n	x	x	x	x	x
COc1ccc(C2=CC(c3ccc(OC)c(OC)c3)n3nnnc3N2)c(OC)c1 (stereo not drawn)	n	n	39	44	n	n	21	n	n	n	n
COc1cc(/C=C/c2ccc3c(Br)cc(Br)c(O)c3n2)ccc1O	n	x	26	34	n	x	28	n	49	45	55
Nc1ccc(C#Cc2ccc3c(=O)c4ccccc4oc3c2)cc1	n	n	74	67	n	x	64	70	n	78	84
COc1cc(NC(=S)NCCN2CCOCC2)cc(OC)c1	n	n	n	n	n	n	x	x	x	x	x
Cc1cccc(C)c1NC(=O)C(C1CC1)n1c(=O)c(-c2ccccc2)nc2ccccc21 (stereo not drawn)	x	x	x	n	x	x	x	x	x	x	x
COc1cc2oc3cc(C#Cc4ccc(N)cc4)ccc3c(=O)c2cc1OC	n	n	38	26	n	x	40	n	n	54	58
O=c1c(Cl)c(Cl)cnn1Cc1nnc(-c2ccccc2Br)o1	n	n	21	27	n	n	29	n	101	46	11
CC(O)CN(CC(C)O)c1ccc2c(c1)Cc1cc([N+](=O)[O-])ccc1-2 (stereo not drawn)	n	x	53	60	n	x	44	n	n	22	70
CC(=O)Nc1ccc(/C(C)=N/NC(=O)c2ccc(COc3ccccc3Cl)o2)cc1	n	n	n	n	n	x	x	x	x	x	x
CCCNC(=O)NC(=O)CSc1nnc(-c2c[nH]c3ccccc23)o1	n	n	n	n	n	x	x	x	x	x	x
O=C(Cc1ccccc1)NCC(=O)OCC(=O)c1ccc(OC(=O)c2ccccc2)cc1	n	n	n	n	n	n	x	x	x	x	x
OCCN(CCO)c1nc(N2CCCCC2)c2nc(N(CCO)CCO)nc(N3CCCCC3)c2n1	n	n	25	36	n	n	n	n	n	47	51
Cc1noc(C)c1NC(=O)N(C)C[C@H]1OCc2cnnn2CCCC(=O)N([C@H](C)CO)C[C@@H]1C	n	x	n	n	n	x	x	x	x	x	x
O=C(C[C@@H]1CC[C@@H]2[C@H](COC[C@H](O)CN2S(=O)(=O)c2ccccc2)O1)Nc1ccccc1	x	x	x	n	x	x	x	x	x	x	x
Cc1ccccc1Oc1cc(-n2ncc(Cl)c(Cl)c2=O)ncn1	51	x	35	26	n	n	38	n	99	76	n
CCN(CC(=O)Nc1ccc2c(c1)OCCO2)CC(=O)Nc1ccc(C)c([N+](=O)[O-])c1	n	n	n	n	n	x	x	x	x	x	x
Oc1ccc(C2C=C(c3ccc(F)cc3)Nc3ncnn32)cc1 (stereo not drawn)	n	x	40	50	n	x	n	n	n	37	46
CC(=NNc1nc2ccccc2o1)c1ncccn1	n	x	26.1	26.6	n	x	n	n	98.8	33.8	30.2
Cc1cc2nc(/C=C/c3nc4cc(C)c(C)cc4[nH]3)[nH]c2cc1C	n	x	40	25	n	x	30	n	n	32	43
O=C1Nc2ccc(Br)cc2C12NNc1ccccc1O2 (stereo not drawn)	n	n	33	36	n	n	26	n	n	35	47
CC(C)CCN1C(=O)c2cccc3c(N)ccc(c23)C1=O	n	n	55	70	n	x	33	n	n	64	70
CC1(C(=O)NS(=O)(=O)c2cccc(C#N)c2)CCN1C(=O)CC1CCCC1 (stereo not drawn)	n	x	x	n	n	x	x	x	x	x	x
CC(=O)Nc1cc(-c2ccc(C(=O)N3CCOCC3)cc2)cn2c(-c3ccc(F)cc3)cnc12	n	x	x	n	n	x	x	x	x	x	x
Cc1ccc(C)c(-n2sc3ccc(F)cc3c2=O)c1	n	n	31	26	n	x	n	n	43	33	15
SMILES	MC4R antag cAMP	NTR1 agonist	TLR9-MyD88 inh	NOD2-RIPK2 inh	MC4R ag barr	TLR4-MyD88 BLA	TLR9-MyD88 conf	BLA counter-1	TLR9 CHO tox	NOD2 RIPK2 conf	BLA counter-2
Cc1ccccc1Nc1cccc2nonc12	n	n	46	41	n	n	22	n	n	53	57
COc1ccc(CC(N)c2csc(NC(=O)NCCc3ccccc3)n2)cc1 (stereo not drawn)	n	x	x	n	n	x	x	x	x	x	x
CC(=N)c1c(O)cc(C)oc1=O	n	x	n	n	n	x	x	x	x	x	x
COc1ccc2nc(C)cc(NCc3ccc(F)cc3)c2c1	n	n	38.0	24.4	n	x	21.6	n	29.7	44.9	44.3
Cc1ccc(/C=C2\Oc3c(ccc(O)c3CN3CCN(CCO)CC3)C2=O)cc1	n	n	22	28	n	n	n	n	n	24	28
C1=C(c2ccc(-c3ccccc3)cc2)Nc2ncnn2C1c1ccco1 (stereo not drawn)	n	x	27	39	n	n	n	n	n	n	n
COc1cc(NC(=O)c2cc([N+](=O)[O-])ccc2NC(=O)CNCc2ccccn2)cc(OC)c1	n	n	n	n	n	x	x	x	x	x	x
COc1ccc(-c2cc3ccc(O)cc3oc2=O)cc1	n	n	21	39	n	x	n	n	n	43	52
COc1ccc(C2C=C(c3ccc(C)cc3)Nc3ncnn32)cc1 (stereo not drawn)	n	x	41	52	n	n	n	n	n	n	n
COC(=O)c1ccc(C(=O)NCCCCO)cc1	n	n	n	n	n	n	x	x	x	x	x
CCOC(=O)C1(C)CCCN1C(=O)c1c(F)cccc1F (stereo not drawn)	n	x	x	n	n	x	x	x	x	x	x
Cc1ccc(C(=O)N/C(=C\c2ccc(-c3cc(Cl)ccc3Cl)o2)C(=O)NCc2cccnc2)cc1	n	n	n	n	n	n	x	x	x	x	x
CN(Cc1cc(Cl)cc(Cl)c1)CC(C(=O)c1ccccc1)c1ccccc1 (stereo not drawn)	n	x	n	n	n	x	x	x	x	x	x
COc1cccc(NC(=O)CC2C(=O)NC3CCCCC3N2C(=O)c2ccccc2)c1 (stereo not drawn)	n	n	n	n	n	x	x	x	x	x	x
COc1ccc(NC(=O)/C(Cl)=C(/Cl)S(=O)Cc2ccccc2)cn1 (stereo not drawn)	n	n	43	92	n	n	49	n	99	92	30
